Assay results published in PMC9934649 (bioRxiv, 2023).
“Also recorded” adds a separate entry of the source.

Assays:
[1] = biological target: T1, WT human CDKL5 (Homo sapiens, UniProt O76039); assay: CDKL5 in vitro kinase assay; format: biochemical; details: 10 or 100 nM compound, 50 µM ATP, vs untreated WT CDKL5
T1 sequence (O76039 1-960): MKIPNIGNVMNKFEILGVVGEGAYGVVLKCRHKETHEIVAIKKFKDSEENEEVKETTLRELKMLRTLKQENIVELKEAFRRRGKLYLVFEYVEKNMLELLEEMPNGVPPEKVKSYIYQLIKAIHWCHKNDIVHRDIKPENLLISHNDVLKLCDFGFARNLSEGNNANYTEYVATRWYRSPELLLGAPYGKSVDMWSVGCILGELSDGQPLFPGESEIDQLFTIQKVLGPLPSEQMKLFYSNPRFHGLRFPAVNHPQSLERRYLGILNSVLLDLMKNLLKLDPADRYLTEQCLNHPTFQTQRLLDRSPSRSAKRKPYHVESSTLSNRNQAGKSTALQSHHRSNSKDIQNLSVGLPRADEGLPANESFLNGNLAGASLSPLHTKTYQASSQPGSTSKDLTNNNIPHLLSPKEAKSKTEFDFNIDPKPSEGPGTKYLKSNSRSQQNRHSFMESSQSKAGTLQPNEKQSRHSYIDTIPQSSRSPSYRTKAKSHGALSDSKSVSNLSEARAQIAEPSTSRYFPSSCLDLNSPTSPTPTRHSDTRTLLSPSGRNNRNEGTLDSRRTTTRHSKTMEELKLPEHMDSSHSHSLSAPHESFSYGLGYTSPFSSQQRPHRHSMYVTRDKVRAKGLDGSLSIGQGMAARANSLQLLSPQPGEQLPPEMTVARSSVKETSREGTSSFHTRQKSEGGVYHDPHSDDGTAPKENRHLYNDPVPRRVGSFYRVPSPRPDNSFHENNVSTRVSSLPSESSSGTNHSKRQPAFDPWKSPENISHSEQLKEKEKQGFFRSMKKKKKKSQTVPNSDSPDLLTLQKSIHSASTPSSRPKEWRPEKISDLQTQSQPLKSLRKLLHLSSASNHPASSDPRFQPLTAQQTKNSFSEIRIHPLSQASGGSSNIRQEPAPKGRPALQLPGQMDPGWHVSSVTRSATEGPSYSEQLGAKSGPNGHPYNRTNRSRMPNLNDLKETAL
Method in brief: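 FLAG-tagged WT human CDKL5, with a K42R kinase-dead control, was made by HeLa-lysate in vitro translation and purified on cobalt spin columns. Enzyme plus myelin basic protein substrate was incubated in kinase buffer with or without 50 µM ATP at 30 °C for 30 min, with test compound at 10 or 100 nM or DMSO. Read by ADP-Glo. Triplicate; one-way ANOVA with Dunnett's test.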

[2] = tested on: human motor neurons; assay: Neuroprotection assay, ER stress induced by cyclopiazonic acid; format: cell-based; details: for Motor neuron survival in response to ER stress: cyclopiazonic acid, 72 hours, 0.16–10 µM; for Motor neuron survival at low concentrations compared with AT-7519: low concentrations (<200 nM)
Method in brief: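 Motor neurons came from NCRM-1 iPSCs carrying a VAChT:TdTomato reporter, differentiated as embryoid bodies for 16 days. They were plated at 2000 cells/well on laminin/poly-ornithine in neurobasal medium with anti-mitotics, B-27, N-2 and GDNF, BDNF, IGF-1 and CNTF. After 48 h, cells were co-treated with cyclopiazonic acid and test compound (4-fold dilutions, 0.16–10 µM, triplicate wells) for 72 h. Calcein AM live cells were counted as % of DMSO-treated survivors.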

[3] = biological target: T2, CDKL5 (Homo sapiens, UniProt O76039); assay: CDKL5 NanoBRET in-cell target engagement assay; format: cell-based
T2 sequence (O76039 1-960): T1 sequence (O76039 1-960)

[4] = biological target: GSK3α (Homo sapiens, UniProt P49840); assay: GSK3α NanoBRET assay; format: cell-based; details: GSK3α NanoBRET IC50, tracer K8
Sequence of GSK3α (P49840 whole entry): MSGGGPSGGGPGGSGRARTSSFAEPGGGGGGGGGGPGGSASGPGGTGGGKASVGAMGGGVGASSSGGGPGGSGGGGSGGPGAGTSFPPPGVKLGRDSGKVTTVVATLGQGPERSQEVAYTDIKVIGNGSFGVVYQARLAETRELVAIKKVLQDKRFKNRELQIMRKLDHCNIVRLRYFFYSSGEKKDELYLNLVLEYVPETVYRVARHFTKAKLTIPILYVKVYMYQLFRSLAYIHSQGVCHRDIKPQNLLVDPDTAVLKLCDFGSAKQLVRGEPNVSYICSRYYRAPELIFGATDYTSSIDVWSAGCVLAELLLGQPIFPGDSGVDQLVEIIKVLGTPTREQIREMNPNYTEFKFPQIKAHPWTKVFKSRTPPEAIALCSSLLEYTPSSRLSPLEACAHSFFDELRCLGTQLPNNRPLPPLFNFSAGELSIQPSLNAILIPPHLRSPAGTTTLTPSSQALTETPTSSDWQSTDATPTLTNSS

[5] = biological target: GSK3β (Homo sapiens, UniProt P49841); assay: GSK3β NanoBRET assay; format: cell-based; details: GSK3β NanoBRET IC50, tracer K8
Sequence of GSK3β (P49841 whole entry): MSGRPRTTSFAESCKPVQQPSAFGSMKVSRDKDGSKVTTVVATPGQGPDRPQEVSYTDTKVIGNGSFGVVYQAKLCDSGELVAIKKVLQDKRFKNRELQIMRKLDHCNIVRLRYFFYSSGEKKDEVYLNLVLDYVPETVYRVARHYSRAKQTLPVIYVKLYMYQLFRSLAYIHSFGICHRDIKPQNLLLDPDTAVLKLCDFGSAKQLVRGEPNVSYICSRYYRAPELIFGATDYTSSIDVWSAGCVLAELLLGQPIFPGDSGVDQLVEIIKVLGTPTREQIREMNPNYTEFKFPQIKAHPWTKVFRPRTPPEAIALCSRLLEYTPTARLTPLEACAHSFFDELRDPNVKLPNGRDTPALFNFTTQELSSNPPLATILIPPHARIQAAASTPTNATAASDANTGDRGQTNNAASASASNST

[6] = biological target: T2, CDKL5; assay: CDKL5 split luciferase assay; format: binding; details: compound 2 vs compound 4
Method in brief: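 Luminescence-based competition binding assay: test compound displaces an active-site-dependent probe from CDKL5. Run as 12-point dose–response in duplicate to give IC50 values.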

[7] = biological target: T3, CDKL5 kinase domain (Homo sapiens, UniProt O76039, T169D/Y171E); assay: Thermal shift assay; format: binding; details: all concentrations evaluated (12.5, 25, or 50 µM)
T3 sequence (O76039 1-303 T169D/Y171E): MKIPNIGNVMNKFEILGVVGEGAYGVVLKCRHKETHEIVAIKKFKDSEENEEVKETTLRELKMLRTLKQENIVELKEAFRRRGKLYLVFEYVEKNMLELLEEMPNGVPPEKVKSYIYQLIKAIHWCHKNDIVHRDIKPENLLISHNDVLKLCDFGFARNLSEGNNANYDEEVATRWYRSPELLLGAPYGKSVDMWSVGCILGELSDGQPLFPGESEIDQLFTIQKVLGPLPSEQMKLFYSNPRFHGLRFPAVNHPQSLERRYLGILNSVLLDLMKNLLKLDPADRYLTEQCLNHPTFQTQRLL
Method in brief: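 The CDKL5 kinase domain (construct boundaries of 4BGQ) was used at 4 µM in 10 mM HEPES-NaOH pH 7.4, 500 mM NaCl with 5× SYPRO Orange. It was incubated with test compound at 12.5, 25 or 50 µM. Fluorescence was recorded on a real-time PCR instrument to derive melting-temperature shifts.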

[8] = tested on: S222 EB2 phosphorylation; assay: Western blot of S222 EB2 phosphorylation in rat primary cortical neurons; format: cell-based; details: 1 hour, 5 nM, 50 nM, 500 nM or 5 µM
Method in brief: (§1)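 Cortical neurons were taken from E18.5 Long Evans rat embryos (trypsin 0.25%, 15 min, 37 °C) and plated at 300,000/well on poly-D-lysine/laminin. At DIV11–14, cells were given 5 nM–5 µM test compound or DMSO for 1 h at 37 °C. Lysates were immunoblotted with ECL detection. pEB2 S222 was normalised to total EB2, pβ-catenin to total β-catenin, and CDKL5 to tubulin.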

[9] = tested on: S33/37/T41 β-Catenin phosphorylation; format: cell-based; details: rat primary cortical neurons, 1 hour, dose-response
Method in brief: as §1

[10] = tested on: CDKL5 expression; assay: Western blot of CDKL5 expression in rat primary cortical neurons; format: cell-based; details: 1 hour treatment
Method in brief: as §1

[11] = biological target: DYRK1B (Homo sapiens, UniProt Q9Y463); assay: Radiometric HotSpot kinase assay; format: biochemical; details: enzymatic IC50 values
Sequence of DYRK1B (Q9Y463 whole entry): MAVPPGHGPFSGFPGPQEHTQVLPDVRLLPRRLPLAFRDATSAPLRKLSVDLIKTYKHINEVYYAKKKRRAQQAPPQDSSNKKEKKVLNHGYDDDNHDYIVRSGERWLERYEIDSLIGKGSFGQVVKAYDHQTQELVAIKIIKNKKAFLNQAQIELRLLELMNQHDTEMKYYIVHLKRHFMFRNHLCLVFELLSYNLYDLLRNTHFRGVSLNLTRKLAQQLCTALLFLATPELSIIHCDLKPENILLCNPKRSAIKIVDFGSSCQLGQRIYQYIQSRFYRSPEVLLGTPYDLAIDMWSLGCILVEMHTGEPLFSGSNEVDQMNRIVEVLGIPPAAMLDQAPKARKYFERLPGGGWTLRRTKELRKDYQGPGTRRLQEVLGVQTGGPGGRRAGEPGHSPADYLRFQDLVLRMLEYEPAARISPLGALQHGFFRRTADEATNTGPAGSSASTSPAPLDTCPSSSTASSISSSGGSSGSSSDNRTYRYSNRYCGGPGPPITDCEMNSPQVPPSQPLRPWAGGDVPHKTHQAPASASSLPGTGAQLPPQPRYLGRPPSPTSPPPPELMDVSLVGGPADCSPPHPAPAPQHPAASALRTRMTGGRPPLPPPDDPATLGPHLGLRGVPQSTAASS
Method in brief: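 Window was taken from enzymatic IC50s. DYRK1B: radiometric HotSpot assay at ATP Km, 10-point dose–response. GSK3β: radiometric assay at ATP Km, 9-point dose–response.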

| SMILES | Effect on CDKL5 kinase activity [1] | Motor neuron survival in response to ER stress [2] | IC50 [3] [nM] | IC50 [4] [nM] | IC50 [5] [nM] | Fold higher potency than compound 4 in split-luciferase CDKL5 assay [6] [fold] | Change in melting temperature (ΔTm), CDKL5 [7] [°C] | Phosphorylation of EB2 (S222) [8] | Phosphorylation of β-catenin (S33/37/T41) [9] | CDKL5 expression [10] | Motor neuron survival at low concentrations compared with AT-7519 [2] | Fold less active than compound 2 in CDKL5 NanoBRET ([3]; compound 4 vs compound 2) | Selectivity window between GSK3β and DYRK1B, the next most potently inhibited kinase [11] [fold] |
| --- | --- | --- | --- | --- | --- | --- | --- | --- | --- | --- | --- | --- | --- |
| CCN1CCN(Cc2ccc(NC(=O)Nc3ccc(Oc4cc(NC)ncn4)cc3)cc2C(F)(F)F)CC1 [AST-487, reference compound] | robust, dose-dependent inhibition |  |  |  |  |  |  |  |  |  |  |  |  |
| O=C(NC1CCNCC1)c1n[nH]cc1NC(=O)c1c(Cl)cccc1Cl [AT-7519, N-(4-piperidinyl)-4-(2,6-dichlorobenzoylamino)-1H-pyrazole-3-carboxamide, reference compound] |  | neuroprotective |  |  |  |  |  |  |  |  |  |  |  |
| O=C(Nc1c[nH]nc1C(=O)NC1CCNCC1)c1cc(F)cc(F)c1 [Compound 2, 4-(3,5-difluorobenzamido)-N-(piperidin-4-yl)-1H-pyrazole-3-carboxamide] | robust, dose-dependent inhibition | neuroprotective; also recorded: promote survival of motor neurons | 4.6 | < 30 | < 30 | ~130 | > 6 | inhibited in a dose-dependent manner | reduced in a dose-dependent manner | not altered | better promoted motor neuron survival than AT-7519 |  |  |
| O=C(NCC1CCOCC1)c1n[nH]cc1NC(=O)c1c(F)cccc1F [Compound 4, 4-(2,6-difluorobenzamido)-N-((tetrahydro-2H-pyran-4-yl)methyl)-1H-pyrazole-3-carboxamide] | No significant difference | neuroprotective; also recorded: promote survival of motor neurons | 4400 |  |  |  |  | only at the highest concentration | reduced in a dose-dependent manner | not altered | better promoted motor neuron survival than AT-7519 | ~ 1000 × | 23 |
| CS(=O)(=O)CCNCc1ccc(-c2ccc3ncnc(Nc4ccc(OCc5cccc(F)c5)c(Cl)c4)c3c2)o1 [lapatinib, reference compound] | No significant difference |  |  |  |  |  |  |  |  |  |  |  |  |
